A selection: hits, their analogues and other compounds. The true share with any hit is near 1.5%.
T cell HTS: modulators of CD8 T cell-vesicle binding, primary screen, mouse 2C CD8+ T cells, flow cytometry; 2C CD8+ T cell-vesicle binding; stronger effect = lower value; response (vesicle binding), % at 7 µM; 330,000 tested, 0.068% active; AID 2052, 2009;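 active = response, share of CD8 T cells binding vesicles, and their 90th percentile fluorescence all below set limits, cut at about 80% in these data, passing the limit was not always enough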;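 note: values below 100% mean blocked vesicle binding to the CD8+ T cells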
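System: murine 2C transgenic CD8+ T lymphocytes; also added: QL9-loaded Drosophila micro-vesicles; times: binding 1.5 h at 37 °C; measured by: flow cytometry, PE anti-B7-1 (FL2) versus Alexa647 anti-CD8 (FL8), PFA-fixed; control set: Peptide-free naked vesicles (low) and QL9 vesicles with 0.7% DMSO vehicle (high)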
CHT PAM: CHT positive allosteric modulators, primary screen, cell-based, membrane potential dye, choline EC20; AID 488977, 2010; 310,000 tested, 0.49% active; B-score at 10 µM; CHT-expressing cells; stronger effect = higher value; LV-AA mutant CHT in HEK293 cells;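 active = initial fluorescence not abnormally high and integrated response B-score, plate-corrected, over 3 SD above library mean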
Target sequence (Q9GZV3 whole entry, looked up): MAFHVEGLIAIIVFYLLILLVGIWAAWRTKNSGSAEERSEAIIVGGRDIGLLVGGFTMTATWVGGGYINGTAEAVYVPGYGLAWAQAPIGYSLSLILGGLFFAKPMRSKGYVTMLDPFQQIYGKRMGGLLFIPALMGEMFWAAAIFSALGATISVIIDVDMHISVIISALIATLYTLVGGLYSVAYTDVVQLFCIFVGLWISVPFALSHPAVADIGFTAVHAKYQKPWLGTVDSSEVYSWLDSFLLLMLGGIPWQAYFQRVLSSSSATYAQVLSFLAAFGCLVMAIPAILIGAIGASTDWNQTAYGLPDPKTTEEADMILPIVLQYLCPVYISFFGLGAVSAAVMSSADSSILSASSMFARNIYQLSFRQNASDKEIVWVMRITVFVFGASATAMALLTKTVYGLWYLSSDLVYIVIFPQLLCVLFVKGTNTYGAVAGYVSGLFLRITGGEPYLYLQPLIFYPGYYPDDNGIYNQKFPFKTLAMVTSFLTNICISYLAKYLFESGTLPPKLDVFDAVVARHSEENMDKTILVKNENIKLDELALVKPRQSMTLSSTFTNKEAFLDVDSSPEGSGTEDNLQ
VLA-4 inh: inhibition in human VLA-4 binding assay, primary screen, VLA-4 allosteric modulator project, MLPCN library, flow cytometry, VLA-4 expressing cells; ligand binding flow cytometry; 330,000 tested, 0.2% active; Integrin alpha-4 (Homo sapiens), P13612; inhibition, % (about 7 µM as worked out from the volumes in the protocol); in the data active = inhibition above about 50%
CHT inh: inhibitors of human choline transporter CHT; High affinity choline transporter 1 (Homo sapiens), Q9GZV3; 310,000 tested, 0.86% active; B-score at 10 µM; AID 488975, 2010; CHT-expressing cells, membrane potential dye, choline response; stronger effect = lower value;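 active = B-score over 3 SD under the library average, and starting fluorescence ratio not unusually high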;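 note: choline stimulus applied at its EC90 after an EC20 pre-addition; B-score computed on integrated fluorescence ratio after choline addition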
CHT block conf: CHT inhibitors, confirmation, cell-based, membrane potential dye, duplicate | CHT activity remaining % of control (stronger effect = lower value), % at 10 µM | shares compounds with CHT inh | CHT-expressing cells, choline membrane potential dye; LV-to-AA substituted CHT, HEK293 cells | 2,400 tested, 70% active;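 active = choline transporter activity left, mean of duplicates at 10 µM, below buffer-only control mean minus 3 SD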;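 note: depolarization triggered by choline at its EC90 following an EC20 pre-addition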
HEK293 MPD ctr: membrane potential effects in parental HEK293, counter-screen for CHT inhibitor project, cell-based, membrane potential dye; AID 493222, 2011; membrane potential ratio readout (active if shifted either direction beyond buffer ±3SD; no single direction) at 10 µM; shares compounds with CHT inh; choline response; active = decrease or increase beyond buffer ±3SD; 2,400 tested, 4% active;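 note: parental cells lack the transporter so any hit is non-specific; ratio is peak minus trough fluorescence over baseline after EC90 choline challenge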
Hits are given with their value; - = inactive; . = not tested or not shown.

SMILES | T cell HTS | CHT PAM | VLA-4 inh | CHT inh | CHT block conf | HEK293 MPD ctr
Cc1cc(N(C)C(=O)c2ccc3c(c2)S(=O)(=O)c2cc(Cl)ccc2C3=O)c(C(F)(F)F)o1 | - | . | - | . | . | .
CC(NC(=O)c1ccc(F)cc1)c1ccc2c(c1)CCCC2 (centres undefined) | - | - | - | -6.17 | 41.2% | -
COc1ccc(S(=O)(=O)NC(Cc2cnc[nH]2)C(=O)O)cc1 (centres undefined) | - | - | - | - | . | .
CCN(CC)CCCNC(=O)c1cc(-c2ccc(Cl)c(Cl)c2)on1 | - | - | - | -6.7 | 31% | -
CCN(CC)c1ncnc2c1[nH]c1ccccc12 | - | - | - | -6.6 | 52% | -
CC(Sc1nc(N)cc(N)n1)C(=O)Nc1ccc(N2CCOCC2)cc1 (centres undefined) | - | . | - | . | . | .
Cc1cnc(C(=O)OCC(=O)NCc2ccc(Cl)cc2)cn1 | - | . | - | . | . | .
CC(=O)Nc1ccc(NC(=O)C(C)OC(=O)CC23CC4CC(CC(Br)(C4)C2)C3)cc1 (centres undefined) | - | . | - | . | . | .
Cc1ccc(OCCOC(=O)c2c(-c3ccccc3)noc2C)cc1 | - | - | - | -5 | - | -
CN(CC(=O)Nc1ccc(Cl)c(C(F)(F)F)c1)C(=O)Cn1cc([N+](=O)[O-])ccc1=O | - | . | - | . | . | .
Cc1nn(CC(=O)NCC(C)c2ccccc2)c(=O)c2cccn12 (centres undefined) | - | - | - | - | . | .
O=C(c1ccc(O)cc1)c1ccc(Cl)cc1 | - | - | - | -6 | 50% | -
CCc1c(C)[nH]c2ccccc2c1=O | - | - | - | -5.2 | 63% | -
CC1CC(C)CN(C(=O)COc2ccc([N+](=O)[O-])cc2Cl)C1 (centres undefined) | - | - | - | -6.11 | - | -
CCOC(=O)N/N=C/c1ccc(OCCSc2ccc(Cl)cc2)c(OC)c1 | - | - | - | - | . | .
COc1cc(C2CC(=O)Oc3c(C(CCN4CCCC(C)C4)c4ccc(N(C)C)cc4)c(OC)cc(OC)c32)cc(OC)c1OC (centres undefined) | . | - | . | - | . | .
CCOc1cc(/C=N/NC(=O)CN2CCCCC2)ccc1OCc1cccc(Cl)c1 | - | - | - | -6.6 | 49% | -
COc1cccc(N2C(=O)N(c3ccccc3)C3CS(=O)(=O)CC32)c1 (centres undefined) | - | - | - | -4.9 | 70% | -
CC(C)N(C(=O)COC(=O)c1ccccc1C(=O)c1ccc(Cl)c([N+](=O)[O-])c1)C(C)C | - | - | - | - | . | .
CCCN1CNc2c(c(=O)[nH]c(=S)n2CCc2ccc(OC)c(OC)c2)C1 | - | - | - | - | . | .
O=C(NNC(=S)NC(=O)C12CC3CC(CC(C3)C1)C2)c1ccncc1 | - | - | - | -9.6 | 53% | -
C=CCN1C(c2cccc(C(F)(F)F)c2)=CS/C1=C(/C#N)c1nnc(N2CCOCC2)n1-c1ccccc1 | - | - | - | -6 | - | -
O=c1ccn(Cc2ccccc2)c2ccccc12 | - | - | - | - | . | .
COc1ccc(N2CCN(c3nc(NCCO)nc(N4CCOCC4)n3)CC2)cc1 | - | - | - | -6.1 | - | -
CCCCn1c(N)c(N(CC(C)C)C(=O)c2ccc(S(=O)(=O)N3CCCCCC3)cc2)c(=O)[nH]c1=O | - | - | - | - | . | .
SMILES | T cell HTS | CHT PAM | VLA-4 inh | CHT inh | CHT block conf | HEK293 MPD ctr
Cc1ccc(CNC(=O)CCC2CCCN(Cc3c(C)nn(C(C)C)c3C)C2)o1 (centres undefined) | - | - | - | - | . | .
CCOC(=O)CC1(CC(=O)OCC)NC(=O)c2c(C)sc(C(=O)OCC)c2N1 | - | - | - | -5.13 | 38.3% | -
COC(=O)N(NC(=O)C(O)(CCC(C)C)CCC(C)C)c1ccccc1 | - | - | - | - | - | -
CCOc1cc(NC(=S)NC)c(OCC)cc1NC(=O)c1ccco1 | - | - | - | - | . | .
O=C1C(Nc2ccccc2)=C(N2CCCCC2)C(=O)c2ccccc21 | - | - | - | - | . | .
COC(=O)C1=C(N)Oc2cc(C)n(CCc3ccccc3)c(=O)c2C1c1cccnc1 (centres undefined) | - | - | - | -5.18 | 69.2% | -
CCCn1cc(C(=O)N(C)C2CCCN(Cc3ccccc3F)C2)c(C)n1 (centres undefined) | - | - | - | - | . | .
O=C(CSCc1cnn(-c2ccccc2)c1-n1cccc1)NCc1cccs1 | - | - | - | -6.5 | - | -
Clc1ccc(SCc2cn3ccccc3n2)cc1 | - | - | - | - | . | .
CC(C)(C)c1cc(C(F)(F)F)nc(SCCCNC(=O)c2ccco2)n1 | - | - | - | -5.51 | - | -
CC(=O)Nc1ccc(NC(=O)C(C)OC(=O)CNS(=O)(=O)c2ccc(Br)cc2Cl)cc1 (centres undefined) | - | - | - | - | . | .
COc1cc(/C=C/C(=O)OCC(=O)Nc2c(C)n(C)n(-c3ccccc3)c2=O)ccc1O | - | - | - | - | . | .
S=C(NCCc1ccccc1)Nc1cccc2cnccc12 | - | - | - | - | . | .
CCSc1nc2sc3c(c2c(=O)n1-c1ccccc1)CCN(C)C3 | - | - | - | - | . | .
CN(CCC#N)C(=O)COC(=O)c1ccccc1C(=O)c1ccc(Cl)c([N+](=O)[O-])c1 | - | - | - | -4.95 | 48.6% | -
COc1ccc(C(=O)NC2CCCCC2)cc1OC1CCN(C(C)C)CC1 | - | - | - | -7.74 | 9.8% | -
CCOC(=O)c1cc(NC(=O)CNCC(c2ccccc2)N(C)C)cc(C(=O)OCC)c1 (centres undefined) | - | - | - | -6.8 | 33% | 2.2
C#CCN(C(=O)c1ccc(OC)c(OC2CCN(C(C)C)CC2)c1)C1CCCCC1 | - | - | - | - | . | .
Cc1cc(Cl)ccc1OC(C)C(=O)Nc1ccc(S(=O)(=O)Nc2cnc3ccccc3n2)cc1 (centres undefined) | - | - | - | -11 | 43% | -
c1ccc(CN2CCN(c3nc4ccccc4n4cnnc34)CC2)cc1 | - | - | - | -5.53 | 59.0% | -
CN1CCN(C(=O)CCN2C(=O)c3ccccc3C2=O)CC1 | - | - | - | - | . | .
CCOC(=O)N1CCN(C(=O)COC(=O)Cc2ccc(Cl)cc2)CC1 | - | - | - | - | . | .
C#C[C@]1(OC(C)=O)CCC2C3CCC4=CC(=O)CC[C@@H]4C3CC[C@@]21C (some centres undefined) | - | - | - | - | . | .
CC(C)(C)[C@H]1CCC(=O)N([C@H](CN=[N+]=[N-])Cc2ccccc2)CC1 | - | - | - | -5.15 | - | -
COc1ccc(C(=O)NCCC2=CCCCC2)cc1OC1CCN(C(C)C)CC1 | - | - | - | -11.1 | 5.1% | -
CC(/C=C1\SC(=S)N(NS(=O)(=O)c2ccccc2)C1=O)=C\c1ccccc1 | - | - | - | -5.81 | 54.8% | -
